# Results pooled from the literature.
# Each line is one published result; the experiments were not run side by side.
# CYP3A7: Cytochrome P450 3A7 (CYP3A7, Homo sapiens, UniProt P24462)
SMILES,tested on,test,test system,setting,measurement,value
Cc1ccc(Cn2cc(C(=O)NN)c(=O)c3cc(Oc4ccccc4)ccc32)cc1,,metabolic stability,"male rat, liver microsomes","1 µM, 30 min",compound remaining,> 99%
COC(=O)N[C@H](C(=O)N1CC2(CC2)C[C@H]1c1ncc(-c2ccc3c(c2)C(F)(F)c2cc(-c4ccc5nc([C@@H]6[C@H]7CC[C@H](C7)N6C(=O)[C@@H](NC(=O)OC)C(C)C)[nH]c5c4)ccc2-3)[nH]1)C(C)C,CYP3A7,"enzyme activity, inhibitor, fluorescence",,"20 µM, 10 min, pH 7.4",inhibition,≥ 50%
N#Cc1cnn2c(Nc3cn(CCN4CCCC4)cn3)cc(Nc3cccc(-n4cnnc4)c3)nc12,,metabolic stability,"male CD-1 mouse, liver microsomes","5 µM, 30 min, pH 7.4",compound remaining,67%
COc1ccc2c(O[C@@H]3C[C@H]4C(=O)N[C@]5(C(=O)NS(=O)(=O)C6CC6)C[C@H]5/C=C\CCCCN(C)C(=O)[C@@H]4C3)cc(-c3nc(C(C)C)cs3)nc2c1C,CYP3A7,"enzyme activity, inhibitor, fluorescence",,"20 µM, 10 min, pH 7.4",inhibition,≥ 50%
N#C[C@@]12C[C@@H]1[C@@H](n1cnc3c(N[C@@H](C4CCC4)C4CC4)nc(I)nc31)[C@H](O)[C@@H]2O,,metabolic stability,"mouse, liver microsomes",1 h,compound remaining,72.6%
CCN(CCN)c1ccc(Nc2cc(NC3CC3)n3ncc(C#N)c3n2)cc1-n1cnnc1,,metabolic stability,"male CD-1 mouse, liver microsomes","5 µM, 30 min, pH 7.4",compound remaining,92%
Oc1ccccc1/C=N/c1c(-c2ccccc2)nc2ccc(Cl)cn12,MT4,"cell growth or viability, MTT",,5 days,CC50,17.9 µg/mL
N#Cc1cnn2c(NC3CC3)cc(Nc3cc(-n4cnnc4)ccc3F)nc12,,metabolic stability,"male CD-1 mouse, liver microsomes","5 µM, 30 min, pH 7.4",compound remaining,100%
O=[N+]([O-])c1cccc(/C=N/c2c(-c3ccccc3)nc3ccc(Cl)cn23)c1,MT4,"cell growth or viability, MTT",,5 days,CC50,82.1 µg/mL
COC[C@H]1C[C@@H](c2ncc(-c3ccc4c(c3)COc3cc5c(ccc6nc([C@@H]7CC[C@H](C)N7C(=O)[C@@H](NC(=O)OC)C(C)C)[nH]c65)cc3-4)[nH]2)N(C(=O)[C@H](NC(=O)OC)c2ccccc2)C1,CYP3A7,"enzyme activity, inhibitor, fluorescence",,"20 µM, 10 min, pH 7.4",inhibition,≥ 50%
N#Cc1cnn2c(Nc3cn(CCN4CCOCC4)cn3)cc(Nc3cccc(-n4cnnc4)c3)nc12,,metabolic stability,"male CD-1 mouse, liver microsomes","5 µM, 30 min, pH 7.4",compound remaining,81%
O=[N+]([O-])c1ccccc1/C=N/c1c(-c2ccccc2)nc2ccc(Cl)cn12,MT4,"cell growth or viability, MTT",,5 days,CC50,> 125 µg/mL
